Laboratory results: ChEMBL document CHEMBL5303300, “EUbOPEN Chemogenomics Library - Multiplex” (2023)
Values joined by “and” are separate entries in the source; they are usually repeats but may differ in a detail not shown here. Equal values may be shown once.

Columns and labels:
U2OS = experiment: Multiplex assay against U2OS; format: toxicity, cell-based; settings: human, number of replicates 2
In short: (§1)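 Hoechst33342, BioTracker Green Microtubule Cytoskeleton Dye, MitoTracker Red and Annexin V Alexa Fluor 680 were added to live cells at seeding, and imaging on a CQ1 microscope at 37°C and 5% CO2 followed compound addition. Gating by CellPathfinder machine learning separated cells into Hoechst high-intensity objects or normal cells, then normal cells into healthy, pyknosed or fragmented nuclei, then pyknosed cells into mitotic or apoptotic. Per cents of healthy-nucleus cells are reported for the tubulin, mitochondrial-mass and membrane-permeability phenotypes.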

Fibroblast = experiment: Multiplex assay against human fibroblast; format: toxicity, cell-based; settings: number of replicates 2; in short: as §1
[1] = 12 h, 1 µM, compound concentration 1 uM
[2] = 12 h, 10 µM, compound concentration 10 uM
[3] = 24 h, 1 µM, compound concentration 1 uM
[4] = 24 h, 10 µM, compound concentration 10 uM
[5] = 48 h, 1 µM, compound concentration 1 uM
[6] = 48 h, 10 µM, compound concentration 10 uM

SMILES: N[C@@H]1c2cccnc2[C@H](OC(=O)N2CCC(n3c(=O)[nH]c4ncccc43)CC2)CC[C@H]1c1cccc(F)c1F [RIMEGEPANT]
- Population Apoptotic (%) (U2OS; [1]): 40% and 54%
- Population Fragmented Nuclei (%) (U2OS; [1]): 11% and 5%
- Population Healthy Nuclei (%) (U2OS; [1]): 79% and 84%
- Population Hoechst High Intensity Objects (%) (U2OS; [1]): 0%
- Population Membrane Permeable-Phenotype (%) (U2OS; [1]): 0% and 4%
- Population Mitochondria Different-Phenotype (%) (U2OS; [1]): 0% and 1%
- Population Mitotic Cells (%) (U2OS; [1]): 60% and 45%
- Population Normal (%) (U2OS; [1]): 100%
- Population Pyknosed Nuclei (%) (U2OS; [1]): 9%
- Population Tubulin-Different-Phenotype (%) (U2OS; [1]): 90% and 65%
- Population Apoptotic (%) (U2OS; [2]): 60% and 51%
- Population Fragmented Nuclei (%) (U2OS; [2]): 0% and 5%
- Population Healthy Nuclei (%) (U2OS; [2]): 88% and 83%
- Population Hoechst High Intensity Objects (%) (U2OS; [2]): 0%
- Population Membrane Permeable-Phenotype (%) (U2OS; [2]): 0% and 8%
- Population Mitochondria Different-Phenotype (%) (U2OS; [2]): 8% and 11%
- Population Mitotic Cells (%) (U2OS; [2]): 40% and 48%
- Population Normal (%) (U2OS; [2]): 100%
- Population Pyknosed Nuclei (%) (U2OS; [2]): 11% and 10%
- Population Tubulin-Different-Phenotype (%) (U2OS; [2]): 37% and 34%
- Population Apoptotic (%) (U2OS; [3]): 50% and 57%
- Population Fragmented Nuclei (%) (U2OS; [3]): 7% and 3%
- Population Healthy Nuclei (%) (U2OS; [3]): 82% and 86%
- Population Hoechst High Intensity Objects (%) (U2OS; [3]): 0%
- Population Membrane Permeable-Phenotype (%) (U2OS; [3]): 2% and 4%
- Population Mitochondria Different-Phenotype (%) (U2OS; [3]): 0% and 2%
- Population Mitotic Cells (%) (U2OS; [3]): 50% and 42%
- Population Normal (%) (U2OS; [3]): 100%
- Population Pyknosed Nuclei (%) (U2OS; [3]): 10% and 9%
- Population Tubulin-Different-Phenotype (%) (U2OS; [3]): 87% and 71%
- Population Apoptotic (%) (U2OS; [4]): 66% and 76%
- Population Fragmented Nuclei (%) (U2OS; [4]): 8% and 3%
- Population Healthy Nuclei (%) (U2OS; [4]): 79% and 89%
- Population Hoechst High Intensity Objects (%) (U2OS; [4]): 0%
- Population Membrane Permeable-Phenotype (%) (U2OS; [4]): 0% and 6%
- Population Mitochondria Different-Phenotype (%) (U2OS; [4]): 10% and 16%
- Population Mitotic Cells (%) (U2OS; [4]): 33% and 24%
- Population Normal (%) (U2OS; [4]): 100%
- Population Pyknosed Nuclei (%) (U2OS; [4]): 12% and 6%
- Population Tubulin-Different-Phenotype (%) (U2OS; [4]): 28% and 27%
- Population Apoptotic (%) (U2OS; [5]): 61% and 62%
- Population Fragmented Nuclei (%) (U2OS; [5]): 8% and 3%
- Population Healthy Nuclei (%) (U2OS; [5]): 77% and 89%
- Population Hoechst High Intensity Objects (%) (U2OS; [5]): 0%
- Population Membrane Permeable-Phenotype (%) (U2OS; [5]): 1%
- Population Mitochondria Different-Phenotype (%) (U2OS; [5]): 2% and 1%
- Population Mitotic Cells (%) (U2OS; [5]): 38% and 37%
- Population Normal (%) (U2OS; [5]): 100%
- Population Pyknosed Nuclei (%) (U2OS; [5]): 14% and 7%
- Population Tubulin-Different-Phenotype (%) (U2OS; [5]): 94% and 84%
- Population Apoptotic (%) (U2OS; [6]): 53% and 70%
- Population Fragmented Nuclei (%) (U2OS; [6]): 3%
- Population Healthy Nuclei (%) (U2OS; [6]): 73% and 86%
- Population Hoechst High Intensity Objects (%) (U2OS; [6]): 0%
- Population Membrane Permeable-Phenotype (%) (U2OS; [6]): 4% and 3%
- Population Mitochondria Different-Phenotype (%) (U2OS; [6]): 2% and 9%
- Population Mitotic Cells (%) (U2OS; [6]): 46% and 29%
- Population Normal (%) (U2OS; [6]): 100%
- Population Pyknosed Nuclei (%) (U2OS; [6]): 22% and 9%
- Population Tubulin-Different-Phenotype (%) (U2OS; [6]): 30% and 33%
- Population Apoptotic (%) (Fibroblast; [1]): 56% and 33%
- Population Fragmented Nuclei (%) (Fibroblast; [1]): 6% and 16%
- Population Healthy Nuclei (%) (Fibroblast; [1]): 56% and 69%
- Population Hoechst High Intensity Objects (%) (Fibroblast; [1]): 0% and 3%
- Population Membrane Permeable-Phenotype (%) (Fibroblast; [1]): 5% and 7%
- Population Mitochondria Different-Phenotype (%) (Fibroblast; [1]): 1% and 0%
- Population Mitotic Cells (%) (Fibroblast; [1]): 43% and 66%
- Population Normal (%) (Fibroblast; [1]): 100% and 96%
- Population Pyknosed Nuclei (%) (Fibroblast; [1]): 37% and 14%
- Population Tubulin-Different-Phenotype (%) (Fibroblast; [1]): 20% and 21%
- Total Cell Count (Fibroblast; [1]): 129 and 236
- Population Apoptotic (%) (Fibroblast; [2]): 47% and 44%
- Population Fragmented Nuclei (%) (Fibroblast; [2]): 14% and 13%
- Population Healthy Nuclei (%) (Fibroblast; [2]): 75%
- Population Hoechst High Intensity Objects (%) (Fibroblast; [2]): 0%
- Population Membrane Permeable-Phenotype (%) (Fibroblast; [2]): 9% and 14%
- Population Mitochondria Different-Phenotype (%) (Fibroblast; [2]): 5% and 4%
- Population Mitotic Cells (%) (Fibroblast; [2]): 52% and 55%
- Population Normal (%) (Fibroblast; [2]): 100%
- Population Pyknosed Nuclei (%) (Fibroblast; [2]): 10% and 11%
- Population Tubulin-Different-Phenotype (%) (Fibroblast; [2]): 61% and 59%
- Total Cell Count (Fibroblast; [2]): 183 and 237
- Population Apoptotic (%) (Fibroblast; [3]): 54% and 32%
- Population Healthy Nuclei (%) (Fibroblast; [3]): 60% and 61%
- Population Hoechst High Intensity Objects (%) (Fibroblast; [3]): 0% and 2%
- Population Membrane Permeable-Phenotype (%) (Fibroblast; [3]): 10% and 1%
- Population Mitochondria Different-Phenotype (%) (Fibroblast; [3]): 0%
- Population Mitotic Cells (%) (Fibroblast; [3]): 45% and 67%
- Population Normal (%) (Fibroblast; [3]): 99% and 97%
- Population Pyknosed Nuclei (%) (Fibroblast; [3]): 35% and 18%
- Population Tubulin-Different-Phenotype (%) (Fibroblast; [3]): 22% and 15%
- Total Cell Count (Fibroblast; [3]): 124 and 234
- Population Apoptotic (%) (Fibroblast; [4]): 47% and 64%
- Population Fragmented Nuclei (%) (Fibroblast; [4]): 12%
- Population Healthy Nuclei (%) (Fibroblast; [4]): 78% and 80%
